Assay results as given in ChEMBL document CHEMBL1128506, “Synthesis and dopaminergic activity of pyridine analogs of 5-hydroxy-2-(di-n-propylamino)tetralin” (J Med Chem, 1995).

Assays:
Rattus norvegicus [1] = assay: Percent reversal of the increase on DOPA levels in the striatum of GBL-treated rats administered ip with 10 mg/kg of compound.; assay type: functional; details: route intraperitoneal
How it was run: (§1)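 Male Long-Evans rats received compound 1 h before sacrifice. GBL (750 mg/kg ip) and the decarboxylase inhibitor NSD 1015 (100 mg/kg ip) were given 30 min before sacrifice. Striatal DOPA was measured by HPLC with electrochemical detection. Result reported as percent reversal of the GBL-induced DOPA increase, n = 4.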

Mus musculus [2] = assay: Inhibition of locomotor activity(LMA) in mouse after ip administration of the compound.; assay type: functional
How it was run: (§2)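 Mice given compound ip, then tested immediately for 1 h in darkened cylindrical photobeam chambers. Activity expressed as percent inhibition relative to vehicle-treated animals.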

D(2) dopamine receptor [3] = target: T1, D(2) dopamine receptor (Homo sapiens, UniProt P14416); assay: In vitro binding affinity is the ability to displace [3H]spiperone from human Dopamine receptor D2 expressed in CHO-K1 cells; assay type: cell-based
D(2) dopamine receptor [4] = target: T1, D(2) dopamine receptor; assay: In vitro binding affinity is the ability to displace [3H]N-0437 from human Dopamine receptor D2 expressed in CHO-K1 cells; assay type: cell-based
D(3) dopamine receptor [5] = target: T2, D(3) dopamine receptor (Homo sapiens, UniProt P35462); assay: In vitro binding affinity is the ability to displace [3H]spiperone from human Dopamine receptor D3 expressed in CHO-K1 cells.; assay type: cell-based
Mus musculus [6] = assay: Inhibition of locomotor activity(LMA) in mouse after ip administration of the compound; assay type: functional; how it was run: as §2
D(3) dopamine receptor [7] = target: T2, D(3) dopamine receptor; assay: In vitro binding affinity is the ability to displace [3H]spiperone from human Dopamine receptor D3 expressed in CHO-K1 cells; assay type: cell-based
How it was run: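 CHO-K1 cells stably expressing human D3 receptor, grown in F-12 medium with 10% fetal bovine serum under humidified 5% CO2/95% air.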

Rattus norvegicus [8] = assay: Percent reversal of the increase on DOPA levels in the striatum of GBL-treated rats administered ip with 10 mg/kg of compound; assay type: functional; details: route intraperitoneal; how it was run: as §1
Rattus norvegicus [9] = assay: Inhibition of locomotor activity(LMA) in rat after sc administration of the compound.
Rattus norvegicus [10] = assay: as above; remark: listed apart in the source

T1 sequence (P14416 whole entry): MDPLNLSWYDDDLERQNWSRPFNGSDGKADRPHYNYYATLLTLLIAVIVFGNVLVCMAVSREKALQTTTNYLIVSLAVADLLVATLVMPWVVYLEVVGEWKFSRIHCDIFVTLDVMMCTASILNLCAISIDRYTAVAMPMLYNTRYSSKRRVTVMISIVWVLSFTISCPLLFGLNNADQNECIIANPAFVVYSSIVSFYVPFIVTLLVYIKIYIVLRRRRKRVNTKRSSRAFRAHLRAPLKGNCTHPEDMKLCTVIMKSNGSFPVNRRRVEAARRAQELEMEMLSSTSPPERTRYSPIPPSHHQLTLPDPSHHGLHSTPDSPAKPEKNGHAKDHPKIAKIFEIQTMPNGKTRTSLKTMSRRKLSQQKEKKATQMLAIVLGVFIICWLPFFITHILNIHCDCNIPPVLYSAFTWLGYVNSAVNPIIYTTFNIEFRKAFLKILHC
T2 sequence (P35462 whole entry): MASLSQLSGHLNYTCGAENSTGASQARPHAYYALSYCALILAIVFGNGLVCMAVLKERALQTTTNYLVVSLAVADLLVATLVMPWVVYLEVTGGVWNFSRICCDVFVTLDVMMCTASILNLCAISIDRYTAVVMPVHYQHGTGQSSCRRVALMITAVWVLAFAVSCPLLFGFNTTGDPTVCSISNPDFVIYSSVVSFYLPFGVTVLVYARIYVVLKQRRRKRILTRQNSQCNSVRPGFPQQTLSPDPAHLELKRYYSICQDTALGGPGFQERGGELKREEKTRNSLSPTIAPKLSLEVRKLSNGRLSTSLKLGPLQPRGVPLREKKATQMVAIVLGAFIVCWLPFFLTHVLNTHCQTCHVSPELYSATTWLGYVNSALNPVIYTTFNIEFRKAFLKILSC

Row | SMILES | Ki (D(2) dopamine receptor [3]) [nM] | Ki (D(2) dopamine receptor [4]) [nM] | Ki (D(3) dopamine receptor [7]) [nM] | Decrease (Rattus norvegicus [1]) [%] | ED50 (Mus musculus [2]) [mg/kg] | Ki (D(3) dopamine receptor [5]) [nM] | ED50 (Mus musculus [6]) [mg/kg] | Decrease (Rattus norvegicus [8]) [%] | ED50 (Rattus norvegicus [9]) [mg/kg] | Inhibition (Rattus norvegicus [10]) [%]
1 | CCCN(CCC)C1CCc2cc(OC)ccc2C1 (centres undefined) | > 10000 | 3940 |  |  |  | 366 |  |  |  | 
2 | CCCN(CCC)C1CCc2nc(N)ccc2C1 (centres undefined) | 17.1 | 5 |  | 86 | 0.25 | 0.87 |  |  | 0.05 | 
3 | CCCN(CCC)C1CCc2c(O)cccc2C1 (centres undefined) [5-OH-DPAT] |  |  |  | 70 | 0.01 |  |  |  | 0.004 | 

Now from value to compound, other results behind:

Row | Ki (D(2) dopamine receptor [3]) [nM] | Ki (D(2) dopamine receptor [4]) [nM] | Ki (D(3) dopamine receptor [7]) [nM] | SMILES | Decrease (Rattus norvegicus [1]) [%] | ED50 (Mus musculus [2]) [mg/kg] | Ki (D(3) dopamine receptor [5]) [nM] | ED50 (Mus musculus [6]) [mg/kg] | Decrease (Rattus norvegicus [8]) [%] | ED50 (Rattus norvegicus [9]) [mg/kg] | Inhibition (Rattus norvegicus [10]) [%]
4 | > 3330 | 1200 |  | CCCN(CCC)C1CCc2nc(OC)ccc2C1 (centres undefined) | 62 | > 30 | 158 |  |  |  | 
5 | 462 | 57 | 1.9 | CCCN(CCC)C1CCc2nc(N)sc2C1 (centres undefined) |  |  |  | > 30 | 88 |  | 
6 | 272 | 466 |  | CCCN(CCC)C1CCc2ncccc2C1 (centres undefined) | 86 | 0.08 | 4.97 |  |  | 0.01 | 
7 | > 3330 | 523 | 36 | CCCN(CCC)C1CCc2n[nH]cc2C1 (centres undefined) | 91 | 0.64 |  |  |  |  | 45
